Converted amounts (≈) assume the structure as drawn.
Assays:
Type in all cases: functional
Candida tropicalis = assay: Antimicrobial activity against Candida tropicalis after 24 hrs by NCCLS method
Procedure, shortened: (§1)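 Broth serial-dilution MIC in 96-well plates, RPMI 1640 buffered with 0.165 M MOPS. Strains from ATCC or clinical isolates; fluconazole reference. MIC = lowest concentration giving ≥80% growth inhibition (turbidity) versus drug-free control. Read at 24 h for Candida spp., 72 h for C. neoformans, 7 days for filamentous fungi.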

Trichophyton rubrum = assay: Antimicrobial activity against Trichophyton rubrum after 7 days by NCCLS method; conditions: 168 h; procedure, shortened: as §1
Candida albicans [1] = assay: Antimicrobial activity against Candida albicans after 24 hrs by NCCLS method; procedure, shortened: as §1
Nannizzia gypsea = assay: Antimicrobial activity against Microsporum gypseum after 7 days by NCCLS method; conditions: 168 h; procedure, shortened: as §1
Candida albicans [2] = assay: Antimicrobial activity against fluconazole resistant Candida albicans clinical isolate after 24 hrs by NCCLS method
Procedure, shortened: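 Broth serial dilution in RPMI 1640 buffered with 0.165 M MOPS; clinical isolate. MIC80 is the lowest concentration giving 80% or greater turbidity reduction relative to the drug-free growth control, read at 24 h for Candida. Fluconazole is the reference drug.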

Aspergillus fumigatus = assay: Antimicrobial activity against Aspergillus fumigatus after 7 days by NCCLS method; conditions: 168 h; procedure, shortened: as §1
Cryptococcus neoformans = assay: Antimicrobial activity against Cryptococcus neoformans after 72 hrs by NCCLS method; procedure, shortened: as §1
Candida parapsilosis = assay: Antimicrobial activity against Candida parapsilosis after 24 hrs by NCCLS method; conditions: Lodderomyces parapsilosis; procedure, shortened: as §1
Pichia kudriavzevii = assay: Antimicrobial activity against Candida krusei after 24 hrs by NCCLS method; procedure, shortened: as §1

Row | SMILES | MIC80 (Candida tropicalis) [µg/mL] | MIC80 (Trichophyton rubrum) [µg/mL] | MIC80 (Candida albicans [1]) [µg/mL] | MIC80 (Nannizzia gypsea) [µg/mL] | MIC80 (Candida albicans [2]) [µg/mL] | MIC80 (Aspergillus fumigatus) [µg/mL] | MIC80 (Cryptococcus neoformans) [µg/mL] | MIC80 (Candida parapsilosis) [µg/mL] | MIC80 (Pichia kudriavzevii) [µg/mL]
1 | CCCCCCNCc1nc2ccccc2o1 | 64 (≈ 275 µM) | 16 (≈ 68.9 µM) | 64 (≈ 275 µM) | 16 (≈ 68.9 µM) | > 64 | > 64 | 64 (≈ 275 µM) |  | 
2 | CCCCCCN1CCc2c(c3cc(C)ccc3n2C)C1 | 64 (≈ 225 µM) |  | 64 (≈ 225 µM) |  |  | 64 (≈ 225 µM) | 64 (≈ 225 µM) | 64 (≈ 225 µM) | 16 (≈ 56.2 µM)
3 | CCCCCCCNCc1nc2ccccc2[nH]1 | > 64 | 64 (≈ 261 µM) | > 64 | > 64 | 32 (≈ 130 µM) | > 64 | 64 (≈ 261 µM) |  | 
4 | CCCCCCCCN1CCc2c(c3cc(C)ccc3n2C)C1 | 64 (≈ 205 µM) |  | 16 (≈ 51.2 µM) |  |  | 16 (≈ 51.2 µM) | > 64 | 16 (≈ 51.2 µM) | 64 (≈ 205 µM)
5 | CCCCCCCN1CCc2c(c3cc(F)ccc3n2C)C1 | > 64 |  | 64 (≈ 212 µM) |  |  | 64 (≈ 212 µM) | > 64 | 64 (≈ 212 µM) | > 64
6 | CCCCCCn1cnc2ccc(C)cc2c1=O | > 64 |  | > 64 |  |  | > 64 | > 64 | > 64 | > 64
7 | CCCCCCNCc1nc2ccccc2s1 | 64 (≈ 258 µM) | 64 (≈ 258 µM) | 64 (≈ 258 µM) | 64 (≈ 258 µM) | 64 (≈ 258 µM) | > 64 | 64 (≈ 258 µM) |  | 
8 | CCCCCCN1CCc2c(c3cc(Br)ccc3n2C)C1 | > 64 |  | > 64 |  |  | 64 (≈ 183 µM) | > 64 | > 64 | > 64
9 | CCCCCCCN1CCc2c(c3cc(I)ccc3n2C)C1 | > 64 |  | > 64 |  |  | > 64 | > 64 | 64 (≈ 156 µM) | > 64
10 | CCCCCCCNCc1nc2ccccc2s1 | 64 (≈ 244 µM) | 16 (≈ 61 µM) | 64 (≈ 244 µM) | 16 (≈ 61 µM) | 32 (≈ 122 µM) | > 64 | 64 (≈ 244 µM) |  | 
11 | CCCCCCNCc1nc2ccccc2[nH]1 | > 64 | 64 (≈ 277 µM) | 1 (≈ 4.32 µM) | > 64 | > 64 | > 64 | > 64 |  | 
12 | CCCCCCCN1CCc2c(c3cc(Br)ccc3n2C)C1 | > 64 |  | > 64 |  |  | > 64 | 64 (≈ 176 µM) | 64 (≈ 176 µM) | > 64
13 | CCCCCCCN1CCc2c(c3cc(C)ccc3n2C)C1 | 64 (≈ 214 µM) |  | 16 (≈ 53.6 µM) |  |  | 16 (≈ 53.6 µM) | > 64 | 16 (≈ 53.6 µM) | 64 (≈ 214 µM)
14 | CCCCCCCNCc1nc2ccccc2o1 | 64 (≈ 260 µM) | 16 (≈ 64.9 µM) | 64 (≈ 260 µM) | 16 (≈ 64.9 µM) | 64 (≈ 260 µM) | 64 (≈ 260 µM) | 16 (≈ 64.9 µM) |  | 
15 | OC(Cn1cncn1)(Cn1cncn1)c1ccc(F)cc1F [FLUCONAZOLE] | 1 (≈ 3.27 µM) | 4 (≈ 13.1 µM) | 1 (≈ 3.27 µM) | 16 (≈ 52.2 µM) |  | > 64 | 1 (≈ 3.27 µM) | 1 (≈ 3.27 µM) | 0.5 (≈ 1.63 µM)
16 | CCCCCCN1CCc2c(c3cc(Cl)ccc3n2C)C1 | > 64 |  | > 64 |  |  | 64 (≈ 210 µM) | > 64 | > 64 | 64 (≈ 210 µM)
17 | CCCCCCCCNCc1nc2ccccc2s1 | 64 (≈ 232 µM) | 16 (≈ 57.9 µM) | 64 (≈ 232 µM) | 64 (≈ 232 µM) | > 64 | > 64 | 16 (≈ 57.9 µM) |  | 
18 | CCCCCCCCN1CCc2c(c3cc(I)ccc3n2C)C1 | > 64 |  | 64 (≈ 151 µM) |  |  | > 64 | > 64 | 16 (≈ 37.7 µM) | 64 (≈ 151 µM)
19 | CCCCCCCCn1cnc2ccc(C)cc2c1=O | > 64 |  | > 64 |  |  | > 64 | > 64 | > 64 | > 64
20 | CCCCCCCCNCc1nc2ccccc2[nH]1 | 16 (≈ 61.7 µM) | 16 (≈ 61.7 µM) | > 64 | 16 (≈ 61.7 µM) | 16 (≈ 61.7 µM) | 32 (≈ 123 µM) | 16 (≈ 61.7 µM) |  | 
21 | CCCCCCCCN1CCc2c(c3cc(F)ccc3n2C)C1 | > 64 |  | 64 (≈ 202 µM) |  |  | > 64 | > 64 | 64 (≈ 202 µM) | > 64
22 | CCCCCCCn1cnc2ccc(C)cc2c1=O | > 64 |  | > 64 |  |  | 64 (≈ 248 µM) | > 64 | > 64 | > 64
23 | CCCCCCN1CCc2c(c3cc(I)ccc3n2C)C1 | > 64 |  | > 64 |  |  | > 64 | > 64 | 64 (≈ 161 µM) | > 64
24 | CCCCCCN1CCc2c(c3cc(F)ccc3n2C)C1 | > 64 |  | > 64 |  |  | > 64 | > 64 | > 64 | > 64
25 | CCCCCCCN1CCc2c(c3cc(Cl)ccc3n2C)C1 | > 64 |  | > 64 |  |  | > 64 | > 64 | > 64 | > 64
26 | CCCCCCCCNCc1nc2ccccc2o1 | 16 (≈ 61.4 µM) | 4 (≈ 15.4 µM) | 64 (≈ 246 µM) | 8 (≈ 30.7 µM) | 64 (≈ 246 µM) | 32 (≈ 123 µM) | 1 (≈ 3.84 µM) |  | 
27 | CCCCCCCCN1CCc2c(c3cc(Br)ccc3n2C)C1 | > 64 |  | 64 (≈ 170 µM) |  |  | > 64 | 64 (≈ 170 µM) | 16 (≈ 42.4 µM) | > 64
28 | CCCCCCCCN1CCc2c(c3cc(Cl)ccc3n2C)C1 | > 64 |  | > 64 |  |  | > 64 | > 64 | 64 (≈ 192 µM) | 64 (≈ 192 µM)

Source: ChEMBL document CHEMBL1770107, “Design and synthesis of antifungal benzoheterocyclic derivatives by scaffold hopping” (2011)
